# ChEMBL document CHEMBL1142350, “From rigid cyclic templates to conformationally stabilized acyclic scaffolds. Part I: the discovery of CCR3 antagonist development candidate BMS-639623 with picomolar inhibition potency against eosinophil chemotaxis” (Bioorg Med Chem Lett, 2008)
# What was measured:
# [1] = target: T1, C-C chemokine receptor type 3 (Homo sapiens, UniProt P51677); assay: Displacement of [125I]eotaxin from human CCR3 receptor expressed in CHO cells; format: cell-based
# T1 sequence (P51677 whole entry): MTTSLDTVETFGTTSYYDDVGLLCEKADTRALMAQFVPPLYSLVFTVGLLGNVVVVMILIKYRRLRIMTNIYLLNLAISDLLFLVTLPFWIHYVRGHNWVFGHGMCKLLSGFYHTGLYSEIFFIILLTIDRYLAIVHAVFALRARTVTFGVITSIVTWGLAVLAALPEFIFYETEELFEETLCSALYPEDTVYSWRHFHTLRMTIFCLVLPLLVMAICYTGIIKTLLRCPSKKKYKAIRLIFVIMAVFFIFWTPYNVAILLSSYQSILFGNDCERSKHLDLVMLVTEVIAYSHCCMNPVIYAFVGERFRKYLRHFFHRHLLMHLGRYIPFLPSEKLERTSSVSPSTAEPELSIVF
# [2] = Metabolic stability assessed as clearance in human liver microsomes; format: ADME, Microsome
# Cytochrome P450 2D6 = Cytochrome P450 2D6 (Homo sapiens, UniProt P10635)
# Chain of Cytochrome P450 2D6 (P10635 whole entry): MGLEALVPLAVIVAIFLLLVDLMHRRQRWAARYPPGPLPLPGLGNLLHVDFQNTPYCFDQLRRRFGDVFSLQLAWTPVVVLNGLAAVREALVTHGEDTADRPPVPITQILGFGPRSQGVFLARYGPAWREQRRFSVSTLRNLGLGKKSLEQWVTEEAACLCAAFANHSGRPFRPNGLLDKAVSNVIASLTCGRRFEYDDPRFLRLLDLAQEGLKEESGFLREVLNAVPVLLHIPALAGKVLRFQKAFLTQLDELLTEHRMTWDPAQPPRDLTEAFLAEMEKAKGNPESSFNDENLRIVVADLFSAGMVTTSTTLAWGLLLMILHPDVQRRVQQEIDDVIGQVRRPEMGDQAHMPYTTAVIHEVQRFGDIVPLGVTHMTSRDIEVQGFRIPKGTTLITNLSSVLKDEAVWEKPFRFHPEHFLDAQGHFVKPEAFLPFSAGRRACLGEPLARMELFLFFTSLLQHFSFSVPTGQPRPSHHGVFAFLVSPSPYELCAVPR
# [3] = target: T2, C-C chemokine receptor type 3 (Homo sapiens) (UniProt P51677); assay: Displacement of [125I]eotaxin from human CCR3 receptor expressed in CHO cells at 0.3 uM; format: cell-based
# T2 sequence (whole entry): T1 sequence (P51677 whole entry)
# [4] = Bioavailability in mouse at 10 mg/kg, po; format: ADME, organism-based; conditions: in vivo
# [5] = Bioavailability in chimpanzee at 2 mg/kg, po; format: ADME, organism-based, Pan troglodytes; conditions: in vivo
# [6] = Bioavailability in dog at 10 mg/kg, po; format: ADME, organism-based, Canis lupus familiaris; conditions: in vivo
# [7] = AUC in cynomolgus monkey at 10 mg/kg, po; format: ADME, organism-based, Macaca fascicularis; set-up: dose 10 mg/kg, route oral; conditions: plasma
# [8] = Bioavailability in cynomolgus monkey at 10 mg/kg, po; format: ADME, organism-based, Macaca fascicularis; conditions: in vivo
# [9] = Bioavailability in rat at 50 mg/kg, po; format: ADME, organism-based; conditions: in vivo
# [10] = AUC in mouse at 10 mg/kg, po; format: ADME, organism-based; set-up: dose 10 mg/kg, route oral; conditions: plasma
# [11] = Cmax in cynomolgus monkey at 10 mg/kg, po; format: ADME, organism-based, Macaca fascicularis; set-up: dose 10 mg/kg, route oral; conditions: in vivo
# [12] = Cmax in rat at 50 mg/kg, po; format: ADME, organism-based; set-up: dose 50 mg/kg, route oral; conditions: in vivo
# [13] = AUC in dog at 10 mg/kg, po; format: ADME, organism-based, Canis lupus familiaris; set-up: dose 10 mg/kg, route oral; conditions: plasma
# Cynomolgus monkey = assay: Reduction of eosinophilia in Ascaris suum-challenged cynomolgus monkey at 5 mg/kg, po bid 2 hrs administered before pathogen challenge after 10 hrs; format: functional, Macaca fascicularis; set-up: scale not given: the % may be the effect or the level left
# Method in brief: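 Cross-over design in five cynomolgus monkeys given vehicle or compound orally at 5 mg/kg b.i.d., 2 h before and 10 h after Ascaris suum aerosol challenge. Bronchoalveolar lavage was done 24 h after challenge and eosinophils were counted. Trough plasma levels were measured.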
# [14] = target: T1, C-C chemokine receptor type 3; assay: Antagonist activity at human CCR3 receptor in human eosinophil assessed as inhibition of eotaxin-stimulated intracellular calcium flux; format: functional, cell-based
# [15] = Cmax in dog at 10 mg/kg, po; format: ADME, organism-based, Canis lupus familiaris; set-up: dose 10 mg/kg, route oral; conditions: in vivo
# [16] = AUC in rat at 50 mg/kg, po; format: ADME, organism-based; set-up: dose 50 mg/kg, route oral; conditions: plasma
# [17] = AUC in chimpanzee at 2 mg/kg, po; format: ADME, organism-based, Pan troglodytes; set-up: dose 2 mg/kg, route oral; conditions: plasma
# [18] = Cmax in mouse at 10 mg/kg, po; format: ADME, organism-based; set-up: dose 10 mg/kg, route oral; conditions: in vivo
# [19] = Cmax in chimpanzee at 2 mg/kg, po; format: ADME, organism-based, Pan troglodytes; set-up: dose 2 mg/kg, route oral; conditions: in vivo
IC50 [1],IC50 (Cytochrome P450 2D6),Structure (SMILES),further results
1.5 nM,–,CC(=O)c1cc(NC(=O)N[C@H](C)CCN2CCC[C@@H](Cc3ccc(F)cc3)C2)cc(-c2nnnn2C)c1,–
2.4 nM,8200 nM,CC[C@H](CCN1CCC[C@@H](Cc2ccc(F)cc2)C1)NC(=O)Nc1cc(-c2nnnn2C)cc(C(C)(C)O)c1,CLhep predicted [2]: 15 mL/min/kg
1.7 nM,3000 nM,C[C@H](CCN1CCC[C@@H](Cc2ccc(F)cc2)C1)NC(=O)Nc1cc(-n2cccn2)cc(-n2cccn2)c1,–
–,> 100000 nM,C[C@@H](CC(=O)N1CCC[C@@H](Cc2ccc(F)cc2)C1)NC(=O)Nc1cccc(-c2nnnn2C)c1,Activity [3]: 37%
2.6 nM,–,CC(C)c1cc(NC(=O)N[C@H](C)CCN2CCC[C@@H](Cc3ccc(F)cc3)C2)cc(-c2nnnn2C)c1,–
1.7 nM,–,C[C@H](CCN1CCC[C@@H](Cc2ccc(F)cc2)C1)NC(=O)Nc1cc(Br)cc(-c2nnnn2C)c1,–
0.7 nM,–,C[C@H](CCN1CCC[C@@H](Cc2ccc(F)cc2)C1)NC(=O)Nc1cc(-c2nnnn2C)cc(C(C)(C)O)c1,CLhep predicted [2]: 12 mL/min/kg
2.7 nM,–,CC(=O)c1cc(NC(=O)N[C@H](C)CCN2CCC[C@@H](Cc3ccc(F)cc3)C2)cc(C(C)=O)c1,–
1.3 nM,–,C[C@H](CCN1CCC[C@@H](Cc2ccc(F)cc2)C1)NC(=O)Nc1cccc(-c2nnnn2C)c1,–
2 nM,–,C[C@H](CCN1CCC[C@@H](Cc2ccc(F)cc2)C1)NC(=O)Nc1cc(-n2ccnn2)cc(-n2ccnn2)c1,–
2 nM,–,CCc1cc(NC(=O)N[C@H](C)CCN2CCC[C@@H](Cc3ccc(F)cc3)C2)cc(-c2nnnn2C)c1,–
1.6 nM,2800 nM,O=C(NCCCN1CCC[C@@H](Cc2ccc(F)cc2)C1)Nc1cc(-n2cccn2)cc(-n2cccn2)c1,–
4.2 nM,4400 nM,C[C@H](CC(=O)N1CCC[C@@H](Cc2ccc(F)cc2)C1)NC(=O)Nc1cccc(-c2nnnn2C)c1,–
1.2 nM,–,Cc1cc(NC(=O)N[C@H](C)CCN2CCC[C@@H](Cc3ccc(F)cc3)C2)cc(-c2nnnn2C)c1,–
1 nM,–,CCc1cc(NC(=O)NCCCN2CCC[C@@H](Cc3ccc(F)cc3)C2)cc(-c2nnnn2C)c1,–
0.5 nM,–,CCc1cc(NC(=O)N[C@H](C)[C@H](CN2CCC[C@@H](Cc3ccc(F)cc3)C2)N(C)C)cc(-c2nnnn2C)c1,–
5.8 nM,–,CC(=O)c1cc(NC(=O)N[C@@H](C)CCN2CCC[C@@H](Cc3ccc(F)cc3)C2)cc(C(C)=O)c1,–
4 nM,–,C[C@@H](CCN1CCC[C@@H](Cc2ccc(F)cc2)C1)NC(=O)Nc1cccc(-c2nnnn2C)c1,–
–,2600 nM,C[C@@H](NC(=O)Nc1cccc(-c2nnnn2C)c1)[C@@H](O)CN1CCC[C@@H](Cc2ccc(F)cc2)C1,bioavailability [4]: 57%; bioavailability [5]: 16%; bioavailability [6]: 17%; AUC [7]: 1.05 µM·h; bioavailability [8]: 19%; bioavailability [9]: 45%; AUC [10]: 3.15 µM·h; Cmax [11]: 561 nM; Cmax [12]: 3170 nM; AUC [13]: 2.74 µM·h; Activity (Cynomolgus monkey): 82%; IC50 [14]: 0.87 nM; Cmax [15]: 926 nM; AUC [16]: 21.3 µM·h; AUC [17]: 0.639 µM·h; Cmax [18]: 1540 nM; Cmax [19]: 173 nM
1.5 nM,1000 nM,CCC[C@H](CCN1CCC[C@@H](Cc2ccc(F)cc2)C1)NC(=O)Nc1cc(-c2nnnn2C)cc(C(C)(C)O)c1,CLhep predicted [2]: 17 mL/min/kg
2.6 nM,–,CC(C)c1cc(NC(=O)NCCCN2CCC[C@@H](Cc3ccc(F)cc3)C2)cc(-c2nnnn2C)c1,–
